# What was measured:
# Type in all cases: functional
# MDA-MB-468 = experiment: Cytotoxicity against human MDA-MB-468 cells after 48 hrs by SRB assay; settings: MDA-MB-468, 48 h
# Method in brief: (§1)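 Five-dose NCI-60 panel screen: cells grown in RPMI 1640 with 5% FBS and 2 mM L-glutamine, preincubated 24 h at 37 °C, 5% CO2. Five 10-fold dilutions, 0.01–100 µM, applied for 48 h. Fixed with cold TCA (10% final), stained with 0.4% SRB, absorbance read at 515 nm. GI50, TGI and LC50 were taken from log concentration versus % growth curves using time-zero plates.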
# SN12C = experiment: Cytotoxicity against human SN12C cells after 48 hrs by SRB assay
# Method in brief: (§2)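 Cells were grown in RPMI 1640 with 5% FBS and 2 mM L-glutamine, then held 24 h at 37 °C and 5% CO2 before dosing. TCA-fixed time-zero plates were kept. Compound was dissolved in DMSO and given at five 10-fold dilutions for 48 h. Cells were fixed with cold TCA (10% final), stained with 0.4% SRB and read at 515 nm. GI50, TGI and LC50 came from Ti/Tz/control growth formulas.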
# NCI-H23 = experiment: Cytotoxicity against human NCI-H23 cells after 48 hrs by SRB assay; settings: NCI-H23, 48 h; method in brief: as §1
# SK-MEL-2 = experiment: Cytotoxicity against human SK-MEL-2 cells after 48 hrs by SRB assay; settings: SK-MEL-2, 48 h; method in brief: as §1
# SK-MEL-5 = experiment: Cytotoxicity against human SK-MEL-5 cells after 48 hrs by SRB assay; settings: SK-MEL-5, 48 h; method in brief: as §1
# HCT-15 = experiment: Cytotoxicity against human HCT15 cells after 48 hrs by SRB assay; settings: HCT-15, 48 h; method in brief: as §1
# T47D = experiment: Cytotoxicity against human T47D cells after 48 hrs by SRB assay; method in brief: as §2
# UO-31 = experiment: Cytotoxicity against human UO31 cells after 48 hrs by SRB assay; settings: UO-31, 48 h; method in brief: as §2
# CCRF-CEM = experiment: Cytotoxicity against human CCRF-CEM cells after 48 hrs by SRB assay; method in brief: as §1
# PC-3 = experiment: Cytotoxicity against human PC3 cells after 48 hrs by SRB assay; settings: PC-3, 48 h; method in brief: as §1
# Hs-578T = experiment: Cytotoxicity against human Hs578T cells after 48 hrs by SRB assay; method in brief: as §1
# TK-10 = experiment: Cytotoxicity against human TK10 cells after 48 hrs by SRB assay; settings: TK-10, 48 h; method in brief: as §2
# UACC-62 = experiment: Cytotoxicity against human UACC62 cells after 48 hrs by SRB assay; settings: UACC-62, 48 h; method in brief: as §2
# HT-29 = experiment: Cytotoxicity against human HT-29 cells after 48 hrs by SRB assay; settings: HT-29, 48 h; method in brief: as §1
# K562 = experiment: Cytotoxicity against human K562 cells after 48 hrs by SRB assay; settings: K562, 48 h; method in brief: as §1
# SR = experiment: Cytotoxicity against human SR cells after 48 hrs by SRB assay; method in brief: as §2
# SK-MEL-28 = experiment: Cytotoxicity against human SK-MEL-28 cells after 48 hrs by SRB assay; settings: SK-MEL-28, 48 h; method in brief: as §1
# OVCAR-5 = experiment: Cytotoxicity against human OVCAR5 cells after 48 hrs by SRB assay; settings: OVCAR-5, 48 h; method in brief: as §1
# A549 = experiment: Cytotoxicity against human A549 cells after 48 hrs by SRB assay; settings: A549, 48 h; method in brief: as §1
# EKVX = experiment: Cytotoxicity against human EKVX cells after 48 hrs by SRB assay; method in brief: as §1
# DU-145 = experiment: Cytotoxicity against human DU145 cells after 48 hrs by SRB assay; settings: DU-145, 48 h; method in brief: as §1
# SW-620 = experiment: Cytotoxicity against human SW620 cells after 48 hrs by SRB assay; settings: SW-620, 48 h; method in brief: as §2
# [1] = read-out: LC50 (the source's name)
# [2] = read-out: pLC50 (the source's name) (converted)
smiles,measurement,setting,value
Nc1cc(Br)c(-c2nnc(CCC(=O)c3nc4ccccc4[nH]3)o2)c(Br)c1,GI50,MDA-MB-468,1.95 µM
same,LC50,MDA-MB-468; read-out: LC50,> 100 µM
same,TGI,MDA-MB-468; read-out: TGI,6.97 µM
same,LC50,MDA-MB-468; read-out: pLC50 (converted),> 100 µM
same,TGI,MDA-MB-468; read-out: pTGI (converted),6.92 µM
same,GI50,SN12C,29.5 µM
same,CC50,SN12C; [1],> 100 µM
same,TGI,SN12C; read-out: TGI,> 100 µM
same,CC50,SN12C; [2],> 100 µM
same,TGI,SN12C; read-out: pTGI,> 100 µM
same,GI50,NCI-H23,3.24 µM
same,CC50,NCI-H23; [1],> 100 µM
same,TGI,NCI-H23; read-out: TGI,36.4 µM
same,CC50,NCI-H23; [2],> 100 µM
same,TGI,NCI-H23; read-out: pTGI (converted),36.3 µM
same,GI50,SK-MEL-2,4.27 µM
same,CC50,SK-MEL-2; [1],> 100 µM
same,TGI,SK-MEL-2; read-out: TGI,> 100 µM
same,CC50,SK-MEL-2; [2],> 100 µM
same,TGI,SK-MEL-2; read-out: pTGI,> 100 µM
same,GI50,SK-MEL-5,14.1 µM
same,CC50,SK-MEL-5; [1],> 100 µM
same,TGI,SK-MEL-5; read-out: TGI,> 100 µM
same,CC50,SK-MEL-5; [2],> 100 µM
same,TGI,SK-MEL-5; read-out: pTGI,> 100 µM
same,GI50,HCT-15,> 100 µM
same,CC50,HCT-15; [1],> 100 µM
same,TGI,HCT-15; read-out: TGI,> 100 µM
same,CC50,HCT-15; [2],> 100 µM
same,TGI,HCT-15; read-out: pTGI,> 100 µM
same,GI50,T47D,23.4 µM
same,LC50,T47D; read-out: LC50,> 100 µM
same,TGI,T47D; read-out: TGI,> 100 µM
same,LC50,T47D; read-out: pLC50 (converted),> 100 µM
same,TGI,T47D; read-out: pTGI,> 100 µM
same,GI50,UO-31,4.07 µM
same,CC50,UO-31; [1],> 100 µM
same,TGI,UO-31; read-out: TGI,> 100 µM
same,CC50,UO-31; [2],> 100 µM
same,TGI,UO-31; read-out: pTGI,> 100 µM
same,GI50,CCRF-CEM,3.8 µM
same,CC50,CCRF-CEM; [1],> 100 µM
same,TGI,CCRF-CEM; read-out: TGI,> 100 µM
same,CC50,CCRF-CEM; [2],> 100 µM
same,TGI,CCRF-CEM; read-out: pTGI,> 100 µM
same,GI50,PC-3,3.09 µM
same,LC50 (concentration killing 50% of cells),PC-3; read-out: LC50,> 100 µM
same,TGI,PC-3; read-out: TGI,> 100 µM
same,LC50 (concentration killing 50% of cells),PC-3; read-out: pLC50 (converted),> 100 µM
same,TGI,PC-3; read-out: pTGI,> 100 µM
same,GI50,Hs-578T,3.72 µM
same,CC50,Hs-578T; [1],> 100 µM
same,TGI,Hs-578T; read-out: TGI,31.7 µM
same,CC50,Hs-578T; [2],> 100 µM
same,TGI,Hs-578T; read-out: pTGI (converted),31.6 µM
same,GI50,TK-10,36.3 µM
same,LC50,TK-10; read-out: LC50,> 100 µM
same,TGI,TK-10; read-out: TGI,> 100 µM
same,LC50,TK-10; read-out: pLC50 (converted),> 100 µM
same,TGI,TK-10; read-out: pTGI,> 100 µM
same,GI50,UACC-62,5.37 µM
same,CC50,UACC-62; [1],> 100 µM
same,TGI,UACC-62; read-out: TGI,> 100 µM
same,CC50,UACC-62; [2],> 100 µM
same,TGI,UACC-62; read-out: pTGI,> 100 µM
same,GI50,HT-29,19.1 µM
same,CC50,HT-29; [1],> 100 µM
same,TGI,HT-29; read-out: TGI,83.5 µM
same,CC50,HT-29; [2],> 100 µM
same,TGI,HT-29; read-out: pTGI (converted),83.2 µM
same,GI50,K562,2.88 µM
same,CC50,K562; [1],> 100 µM
same,TGI,K562; read-out: TGI,> 100 µM
same,CC50,K562; [2],> 100 µM
same,TGI,K562; read-out: pTGI,> 100 µM
same,GI50,SR,4.17 µM
same,CC50,SR; [1],> 100 µM
same,TGI,SR; read-out: TGI,> 100 µM
same,CC50,SR; [2],> 100 µM
same,TGI,SR; read-out: pTGI,> 100 µM
same,GI50,SK-MEL-28,6.31 µM
same,CC50,SK-MEL-28; [1],> 100 µM
same,TGI,SK-MEL-28; read-out: TGI,79 µM
same,CC50,SK-MEL-28; [2],> 100 µM
same,TGI,SK-MEL-28; read-out: pTGI (converted),79.4 µM
same,GI50,OVCAR-5,29.5 µM
same,LC50,OVCAR-5; read-out: LC50,> 100 µM
same,TGI,OVCAR-5; read-out: TGI,> 100 µM
same,LC50,OVCAR-5; read-out: pLC50 (converted),> 100 µM
same,TGI,OVCAR-5; read-out: pTGI,> 100 µM
same,GI50,A549,27.5 µM
same,CC50,A549; [1],> 100 µM
same,TGI,A549; read-out: TGI,> 100 µM
same,CC50,A549; [2],> 100 µM
same,TGI,A549; read-out: pTGI,> 100 µM
same,GI50,EKVX,22.9 µM
same,CC50,EKVX; [1],> 100 µM
same,TGI,EKVX; read-out: TGI,> 100 µM
same,CC50,EKVX; [2],> 100 µM
same,TGI,EKVX; read-out: pTGI,> 100 µM
same,GI50,DU-145,5.37 µM
same,LC50 (50% lethal concentration),DU-145; read-out: LC50,> 100 µM
same,TGI,DU-145; read-out: TGI,53.5 µM
same,LC50 (50% lethal concentration),DU-145; read-out: pLC50 (converted),> 100 µM
same,TGI,DU-145; read-out: pTGI (converted),53.7 µM
same,GI50,SW-620,3.31 µM
same,CC50,SW-620; [1],> 100 µM
same,TGI,SW-620; read-out: TGI,> 100 µM
same,CC50,SW-620; [2],> 100 µM
same,TGI,SW-620; read-out: pTGI,> 100 µM
